Consider 4 compounds from ChEMBL document CHEMBL3593176, “Design and biological evaluation of novel 4-(2-fluorophenoxy)quinoline derivatives bearing an imidazolone moiety as c-Met kinase inhibitors” (Bioorg Med Chem, 2015).

In experiment [1] the target is Epidermal growth factor receptor (Homo sapiens, UniProt P00533). In words: Inhibition of EGFR (unknown origin) using poly (Glu, Tyr) 4:1 as substrate after 30 mins by HTRF assay. Summed up: (§1)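 Purified tyrosine kinase with poly(Glu,Tyr) 4:1 substrate (20 µg/mL) and ATP (10 mM solution) in 50 mM HEPES pH 7.0 buffer containing DTT, MgCl₂, MnCl₂, 0.1% NaN₃; compounds at various concentrations in 1% DMSO. Inhibition normalised to enzyme-free and uninhibited controls; IC50 from inhibition curves.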
For orientation: In TR-FRET formats the signal depends on donor and acceptor labels being close together.

The target in experiment [2] is Mast/stem cell growth factor receptor Kit (Homo sapiens, UniProt P10721). Put plainly: Inhibition of c-Kit (unknown origin) using poly (Glu, Tyr) 4:1 as substrate after 30 mins by HTRF assay. The essentials:
as §1

Experiment [3] has as its target Hepatocyte growth factor receptor (Homo sapiens, UniProt P08581). Put plainly: Inhibition of c-Met (unknown origin) using poly (Glu, Tyr) 4:1 as substrate after 30 mins by HTRF assay.
The test system of a further experiment is A549. Put plainly: cells. The following applies: Homo sapiens, A549, 72 h.
Experiment [4] can be described thus: cells. The note with it: Homo sapiens, MKN-45, 72 h.
The target in experiment [5] is Macrophage-stimulating protein receptor (Homo sapiens, UniProt Q04912). In words: Inhibition of Ron (unknown origin) using poly (Glu, Tyr) 4:1 as substrate after 30 mins by HTRF assay. The essentials:
as §1

Another experiment relates to MKN-45. Put plainly: Potency index, ratio of foretinib IC50 to compound IC50 for human MKN45 cells. The class given is functional.
Experiment [6] in a line: Potency index, ratio of foretinib IC50 to compound IC50 for human H460 cells. The class given is functional.
The test system of another experiment is HT-29. Put plainly: cells. The following applies: Homo sapiens, HT-29, 72 h.
The target in experiment [7] is T1, Receptor-type tyrosine-protein kinase FLT3 (Homo sapiens, UniProt P36888).
T1 sequence (P36888 whole entry): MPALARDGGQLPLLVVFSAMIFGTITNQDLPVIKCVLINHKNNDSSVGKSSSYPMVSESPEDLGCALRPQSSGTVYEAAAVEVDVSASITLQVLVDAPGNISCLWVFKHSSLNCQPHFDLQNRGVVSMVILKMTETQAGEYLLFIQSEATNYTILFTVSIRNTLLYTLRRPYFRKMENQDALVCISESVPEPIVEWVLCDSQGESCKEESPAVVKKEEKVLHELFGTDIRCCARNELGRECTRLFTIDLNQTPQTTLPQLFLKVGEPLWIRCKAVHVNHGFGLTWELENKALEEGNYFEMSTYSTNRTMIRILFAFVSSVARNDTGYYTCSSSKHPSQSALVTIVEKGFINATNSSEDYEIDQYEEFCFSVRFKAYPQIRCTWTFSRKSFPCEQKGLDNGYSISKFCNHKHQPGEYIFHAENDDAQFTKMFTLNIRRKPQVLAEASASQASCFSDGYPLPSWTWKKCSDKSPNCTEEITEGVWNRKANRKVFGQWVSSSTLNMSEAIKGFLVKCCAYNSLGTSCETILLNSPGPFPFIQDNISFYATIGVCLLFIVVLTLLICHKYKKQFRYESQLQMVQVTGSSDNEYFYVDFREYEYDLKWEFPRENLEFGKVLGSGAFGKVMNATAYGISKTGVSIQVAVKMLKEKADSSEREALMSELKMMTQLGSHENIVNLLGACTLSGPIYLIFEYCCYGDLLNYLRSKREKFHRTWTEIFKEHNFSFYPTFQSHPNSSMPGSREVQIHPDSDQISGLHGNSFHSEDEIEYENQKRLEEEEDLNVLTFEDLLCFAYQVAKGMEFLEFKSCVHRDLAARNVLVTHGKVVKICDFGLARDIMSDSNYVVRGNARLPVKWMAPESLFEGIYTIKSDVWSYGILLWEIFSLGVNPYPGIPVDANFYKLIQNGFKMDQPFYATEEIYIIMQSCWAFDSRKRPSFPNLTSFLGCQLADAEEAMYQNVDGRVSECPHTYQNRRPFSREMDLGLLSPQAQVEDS
Put plainly: Inhibition of FLT-3 (unknown origin) using poly (Glu, Tyr) 4:1 as substrate after 30 mins by HTRF assay.

Experiment [8] concerns the target Vascular endothelial growth factor receptor 2 (Homo sapiens, UniProt P35968). In words: Inhibition of VEGFR-2 (unknown origin) using poly (Glu, Tyr) 4:1 as substrate after 30 mins by HTRF assay.
Experiment [9] in a line: cells. The note with it: Homo sapiens, NCI-H460, 72 h.

As usually defined, the IC50 is the concentration needed to halve the response being measured. A lower IC50 goes with inhibition by little substance.

Some results are limits rather than exact numbers.

Epidermal growth factor receptor, sequence (P00533 whole entry): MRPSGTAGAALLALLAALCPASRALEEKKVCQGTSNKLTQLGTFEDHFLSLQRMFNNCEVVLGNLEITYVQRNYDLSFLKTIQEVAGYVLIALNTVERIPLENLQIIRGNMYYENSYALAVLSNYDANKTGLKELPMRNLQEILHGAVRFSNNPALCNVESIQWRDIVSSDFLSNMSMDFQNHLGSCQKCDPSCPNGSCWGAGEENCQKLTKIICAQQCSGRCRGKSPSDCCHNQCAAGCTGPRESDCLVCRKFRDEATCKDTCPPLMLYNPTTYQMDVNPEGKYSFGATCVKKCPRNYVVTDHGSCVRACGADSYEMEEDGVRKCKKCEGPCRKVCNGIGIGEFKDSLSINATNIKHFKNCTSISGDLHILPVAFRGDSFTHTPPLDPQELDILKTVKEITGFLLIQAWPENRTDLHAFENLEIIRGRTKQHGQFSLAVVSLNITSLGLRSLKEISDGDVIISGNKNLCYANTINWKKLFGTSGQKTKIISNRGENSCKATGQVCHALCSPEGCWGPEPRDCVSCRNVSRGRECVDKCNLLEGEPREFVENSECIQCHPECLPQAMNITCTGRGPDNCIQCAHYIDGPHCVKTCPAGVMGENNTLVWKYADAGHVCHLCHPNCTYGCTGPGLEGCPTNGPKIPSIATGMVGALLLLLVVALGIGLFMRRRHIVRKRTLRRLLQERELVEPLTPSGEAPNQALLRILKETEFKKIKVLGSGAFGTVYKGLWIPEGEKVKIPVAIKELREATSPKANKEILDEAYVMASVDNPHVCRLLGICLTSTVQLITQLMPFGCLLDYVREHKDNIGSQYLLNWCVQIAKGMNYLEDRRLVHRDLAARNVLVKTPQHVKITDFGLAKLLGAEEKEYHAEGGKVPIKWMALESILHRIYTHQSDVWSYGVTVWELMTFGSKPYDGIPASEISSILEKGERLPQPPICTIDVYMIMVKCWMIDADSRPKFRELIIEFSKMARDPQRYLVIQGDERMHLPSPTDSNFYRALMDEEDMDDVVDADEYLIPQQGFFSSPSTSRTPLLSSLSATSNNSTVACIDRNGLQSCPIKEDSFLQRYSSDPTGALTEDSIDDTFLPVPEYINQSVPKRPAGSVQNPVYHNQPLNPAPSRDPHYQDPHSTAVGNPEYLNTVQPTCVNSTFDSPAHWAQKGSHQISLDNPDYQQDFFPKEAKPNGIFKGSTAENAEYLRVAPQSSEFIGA
Vascular endothelial growth factor receptor 2, sequence (P35968 whole entry): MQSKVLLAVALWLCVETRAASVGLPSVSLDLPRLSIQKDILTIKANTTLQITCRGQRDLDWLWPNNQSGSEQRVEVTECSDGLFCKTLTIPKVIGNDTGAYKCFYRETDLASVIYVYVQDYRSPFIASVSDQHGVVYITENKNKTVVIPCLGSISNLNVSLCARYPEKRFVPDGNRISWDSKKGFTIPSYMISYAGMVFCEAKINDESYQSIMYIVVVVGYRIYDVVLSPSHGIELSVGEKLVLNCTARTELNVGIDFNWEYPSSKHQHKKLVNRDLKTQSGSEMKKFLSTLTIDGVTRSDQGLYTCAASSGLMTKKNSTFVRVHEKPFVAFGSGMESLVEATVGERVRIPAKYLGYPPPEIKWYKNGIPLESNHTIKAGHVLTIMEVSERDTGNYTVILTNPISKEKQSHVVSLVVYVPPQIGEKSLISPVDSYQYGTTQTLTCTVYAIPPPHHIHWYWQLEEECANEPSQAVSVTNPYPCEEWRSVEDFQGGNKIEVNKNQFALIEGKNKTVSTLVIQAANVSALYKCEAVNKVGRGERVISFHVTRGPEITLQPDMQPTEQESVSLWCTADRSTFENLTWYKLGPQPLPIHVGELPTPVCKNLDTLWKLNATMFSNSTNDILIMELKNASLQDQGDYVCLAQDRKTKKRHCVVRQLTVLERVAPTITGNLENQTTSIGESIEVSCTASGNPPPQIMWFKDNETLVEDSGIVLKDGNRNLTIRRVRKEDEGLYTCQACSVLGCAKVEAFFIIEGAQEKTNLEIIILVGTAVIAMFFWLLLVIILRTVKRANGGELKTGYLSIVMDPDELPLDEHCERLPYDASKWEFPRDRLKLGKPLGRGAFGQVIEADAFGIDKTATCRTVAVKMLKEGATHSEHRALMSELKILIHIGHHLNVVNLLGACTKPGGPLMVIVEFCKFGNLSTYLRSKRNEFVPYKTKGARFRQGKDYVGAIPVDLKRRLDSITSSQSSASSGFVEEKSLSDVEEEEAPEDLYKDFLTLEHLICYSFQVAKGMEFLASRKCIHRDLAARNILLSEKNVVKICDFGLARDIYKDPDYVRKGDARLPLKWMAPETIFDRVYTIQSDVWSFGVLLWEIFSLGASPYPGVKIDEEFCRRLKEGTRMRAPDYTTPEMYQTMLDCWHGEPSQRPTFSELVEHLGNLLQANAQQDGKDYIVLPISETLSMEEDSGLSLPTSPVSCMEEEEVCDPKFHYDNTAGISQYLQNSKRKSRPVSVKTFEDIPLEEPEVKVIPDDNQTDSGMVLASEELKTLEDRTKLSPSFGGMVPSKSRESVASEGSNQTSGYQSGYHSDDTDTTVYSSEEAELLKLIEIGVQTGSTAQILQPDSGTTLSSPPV
Mast/stem cell growth factor receptor Kit, sequence (P10721 whole entry): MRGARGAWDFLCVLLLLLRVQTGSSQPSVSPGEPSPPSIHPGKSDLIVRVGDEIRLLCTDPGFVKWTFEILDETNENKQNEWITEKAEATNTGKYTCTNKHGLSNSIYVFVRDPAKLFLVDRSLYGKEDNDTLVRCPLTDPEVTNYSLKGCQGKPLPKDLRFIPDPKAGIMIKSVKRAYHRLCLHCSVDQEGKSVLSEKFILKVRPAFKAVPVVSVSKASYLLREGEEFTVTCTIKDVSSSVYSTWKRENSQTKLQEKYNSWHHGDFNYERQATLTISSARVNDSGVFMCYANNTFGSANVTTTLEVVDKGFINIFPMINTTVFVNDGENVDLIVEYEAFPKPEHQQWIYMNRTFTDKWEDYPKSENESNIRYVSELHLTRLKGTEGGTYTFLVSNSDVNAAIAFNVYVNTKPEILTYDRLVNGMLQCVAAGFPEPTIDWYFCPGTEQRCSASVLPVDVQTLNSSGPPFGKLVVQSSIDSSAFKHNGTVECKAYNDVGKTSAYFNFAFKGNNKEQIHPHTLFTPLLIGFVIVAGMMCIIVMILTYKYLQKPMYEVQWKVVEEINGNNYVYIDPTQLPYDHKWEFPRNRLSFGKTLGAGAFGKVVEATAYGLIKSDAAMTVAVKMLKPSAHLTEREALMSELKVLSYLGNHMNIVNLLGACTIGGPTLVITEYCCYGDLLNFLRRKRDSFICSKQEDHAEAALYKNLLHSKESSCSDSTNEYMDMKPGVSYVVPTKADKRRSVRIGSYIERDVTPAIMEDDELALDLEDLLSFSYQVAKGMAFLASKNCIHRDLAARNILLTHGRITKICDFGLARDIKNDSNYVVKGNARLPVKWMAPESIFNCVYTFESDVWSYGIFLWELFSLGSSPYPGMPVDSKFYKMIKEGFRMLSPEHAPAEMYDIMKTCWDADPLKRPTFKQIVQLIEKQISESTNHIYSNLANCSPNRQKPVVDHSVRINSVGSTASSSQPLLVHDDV
Hepatocyte growth factor receptor, sequence (P08581 whole entry): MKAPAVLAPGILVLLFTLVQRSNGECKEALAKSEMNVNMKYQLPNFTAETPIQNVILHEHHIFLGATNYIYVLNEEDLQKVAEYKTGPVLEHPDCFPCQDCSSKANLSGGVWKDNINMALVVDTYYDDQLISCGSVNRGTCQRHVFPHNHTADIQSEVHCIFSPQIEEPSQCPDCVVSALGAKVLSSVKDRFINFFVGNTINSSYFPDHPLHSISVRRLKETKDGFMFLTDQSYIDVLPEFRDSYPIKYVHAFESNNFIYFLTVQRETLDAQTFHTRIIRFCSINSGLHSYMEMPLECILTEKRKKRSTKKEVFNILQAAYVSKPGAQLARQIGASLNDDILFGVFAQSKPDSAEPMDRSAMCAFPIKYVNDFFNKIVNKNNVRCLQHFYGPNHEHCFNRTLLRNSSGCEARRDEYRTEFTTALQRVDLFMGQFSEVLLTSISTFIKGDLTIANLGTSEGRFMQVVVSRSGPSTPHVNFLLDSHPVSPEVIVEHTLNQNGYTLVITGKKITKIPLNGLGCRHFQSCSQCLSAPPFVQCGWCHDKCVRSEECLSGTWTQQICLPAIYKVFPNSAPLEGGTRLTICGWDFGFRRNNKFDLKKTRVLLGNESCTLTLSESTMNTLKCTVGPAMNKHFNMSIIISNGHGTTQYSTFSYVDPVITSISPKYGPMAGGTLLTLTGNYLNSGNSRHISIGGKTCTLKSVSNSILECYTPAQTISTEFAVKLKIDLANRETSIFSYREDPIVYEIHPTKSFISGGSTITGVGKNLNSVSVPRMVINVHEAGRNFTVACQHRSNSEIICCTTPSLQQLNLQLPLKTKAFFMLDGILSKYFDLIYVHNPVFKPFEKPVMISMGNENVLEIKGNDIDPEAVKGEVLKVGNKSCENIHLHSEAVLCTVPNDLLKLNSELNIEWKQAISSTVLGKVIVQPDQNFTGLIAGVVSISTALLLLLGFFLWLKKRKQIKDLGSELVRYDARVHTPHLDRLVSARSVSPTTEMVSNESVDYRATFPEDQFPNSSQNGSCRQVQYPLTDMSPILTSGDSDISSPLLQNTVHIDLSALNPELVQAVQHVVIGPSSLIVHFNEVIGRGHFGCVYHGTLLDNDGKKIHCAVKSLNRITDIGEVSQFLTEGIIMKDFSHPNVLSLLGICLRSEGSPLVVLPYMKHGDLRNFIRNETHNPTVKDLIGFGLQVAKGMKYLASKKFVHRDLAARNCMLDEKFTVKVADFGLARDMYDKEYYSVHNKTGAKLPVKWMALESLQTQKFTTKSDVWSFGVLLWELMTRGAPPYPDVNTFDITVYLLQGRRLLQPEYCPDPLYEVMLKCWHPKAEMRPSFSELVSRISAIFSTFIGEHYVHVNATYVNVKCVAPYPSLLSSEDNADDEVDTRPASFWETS

For `COc1cc2c(Oc3ccc(NC(=O)c4[nH]c(=O)n(-c5ccccc5Cl)c4C)cc3F)ccnc2cc1OCCCN1CCN(C)CC1`, the IC50 is over 100000 nM in experiment [1]; 38.2 nM in [2]; 1.42 nM in experiment [3]; 250 nM with A549; 14 nM in “cells [4]”; 270 nM in experiment [5]. In addition, the IC50 turned out to be 86 nM in the experiment on HT-29, 134 nM in experiment [7], 92.6 nM in experiment [8] and 100 nM in “cells [9]”. The results for the “Ratio IC50” value (in the experiment with MKN-45; in [6]) were 8.6 and 2.1, respectively.
With `COc1cc2c(Oc3ccc(NC(=O)c4c(C)n(-c5ccccc5C(F)(F)F)c(=O)n4C)cc3F)ccnc2cc1OCCCN1CCN(C)CC1`, the IC50 in the experiment on A549 came to 370 nM; in the experiment “cells [4]”, 69 nM; in the experiment on HT-29, 130 nM; in the experiment “cells [9]”, 190 nM.
For the compound `COc1cc2c(Oc3ccc(NC(=O)c4c(C)n(-c5ccc(C(F)(F)F)cc5)c(=O)n4C)cc3F)ccnc2cc1OCCCN1CCN(C)CC1`, the IC50 stood at 500 nM with A549, 98 nM in the experiment “cells [4]”, 260 nM with HT-29 and 360 nM in the experiment “cells [9]”.
As for `COc1cc2c(Oc3ccc(NC(=O)c4c(C)n(-c5ccc(F)cc5)c(=O)n4C)cc3F)ccnc2cc1OCCCN1CCC(C)CC1`, the 50% inhibitory concentration (IC50) is 520 nM in the experiment on A549, 84 nM in the experiment “cells [4]”, 240 nM in the experiment with HT-29 and 250 nM in the experiment “cells [9]”.
